Compound activity as filed in PubChem BioAssay.
TRPC6 inh: mouse TRPC6 channel inhibition; hit rate 1.1% among 310,000; HEK293-TRPC6, membrane potential dye, ACh-evoked depolarization; stronger effect = lower value; B-score at 10 µM;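 active means B-score under library mean minus 3 SD, initial fluorescence not abnormally high, positive integrated signal ratio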;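 further: B-score derived from integrated fluorescence ratio over the kinetic read; more negative B-score means stronger inhibition of depolarization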
Target sequence (Q61143 whole entry, looked up): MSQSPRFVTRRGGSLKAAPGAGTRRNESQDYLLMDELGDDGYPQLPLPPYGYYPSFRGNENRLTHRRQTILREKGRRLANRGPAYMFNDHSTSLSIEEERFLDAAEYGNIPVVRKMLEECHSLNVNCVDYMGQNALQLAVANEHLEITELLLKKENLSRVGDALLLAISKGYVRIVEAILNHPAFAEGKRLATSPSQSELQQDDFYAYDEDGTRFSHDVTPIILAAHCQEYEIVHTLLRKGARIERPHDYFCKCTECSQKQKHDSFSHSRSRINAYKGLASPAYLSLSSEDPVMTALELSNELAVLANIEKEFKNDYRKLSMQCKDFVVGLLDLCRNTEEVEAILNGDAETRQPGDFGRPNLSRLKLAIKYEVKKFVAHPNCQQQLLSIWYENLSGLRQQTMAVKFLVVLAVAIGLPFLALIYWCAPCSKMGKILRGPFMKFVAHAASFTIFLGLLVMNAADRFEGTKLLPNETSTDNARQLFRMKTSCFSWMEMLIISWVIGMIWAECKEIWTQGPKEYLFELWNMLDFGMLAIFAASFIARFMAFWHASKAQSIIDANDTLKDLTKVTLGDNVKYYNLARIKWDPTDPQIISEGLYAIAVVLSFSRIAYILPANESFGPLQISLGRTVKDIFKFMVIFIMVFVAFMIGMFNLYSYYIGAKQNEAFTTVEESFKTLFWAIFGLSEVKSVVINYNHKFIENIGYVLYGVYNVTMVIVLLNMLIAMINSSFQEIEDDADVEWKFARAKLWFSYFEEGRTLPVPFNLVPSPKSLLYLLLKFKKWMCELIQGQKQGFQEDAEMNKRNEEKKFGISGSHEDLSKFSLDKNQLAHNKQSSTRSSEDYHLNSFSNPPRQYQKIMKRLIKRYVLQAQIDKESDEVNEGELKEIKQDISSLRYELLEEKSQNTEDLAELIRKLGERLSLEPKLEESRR
TRPC4 block: TRPC4 (mouse) channel inhibition; Q9QUQ5; HEK293 TRPC4beta/mu-opioid, DAMGO-evoked Fluo4 calcium flux; stronger effect = lower value; B-score at 10 µM; hit rate 0.39% among 300,000; AID 2247;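 active means B-score over 3 SD under the library average, no early fluorescence shift, positive overall ratio signal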
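Assay system – HEK293 line stably carrying TRPC4beta and mu-opioid receptor · Doses – single dose · Detection – Fluo4 calcium-dye fluorescence, kinetic read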
TRPC4 potent: allosterically enhances the mouse TRPC4 cation channel | HEK293 TRPC4beta/mu-opioid, DAMGO EC20, Fluo-4 Ca2+ flux; stronger effect = higher value | B-score at 10 µM | hit rate 0.42% among 310,000 | AID 2227;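 active means B-score of calcium response area above 5 SD of library B-scores, with initial fluorescence ratio within 5 SD of library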;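 further: B-score of integrated fluorescence ratio over time as area under calcium response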
TRPC6 activator: activates the mouse TRPC6 cation channel; Q61143; HEK293-TRPC6 membrane potential dye fluorescence; stronger effect = higher value; B-score at 10 µM; hit rate 0.13% among 310,000; AID 2550;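 active means B-score of the integrated fluorescence ratio above library mean plus 3 SD, and starting fluorescence ratio within library mean plus 5 SD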;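 further: higher score means more depolarization so channel activation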
TRPC4 act: opens the mouse TRPC4 cation channel; B-score at 10 µM; Q9QUQ5; hit rate 0.49% among 310,000; AID 2237; HEK293 TRPC4beta/mu-opioid, Fluo4 calcium fluorescence; stronger effect = higher value;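 active means B-score above 5 SD of library B-scores, and initial fluorescence ratio not above library mean plus 5 SD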;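 further: positive B-score marks a calcium rise read as TRPC4 activation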
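Technique: kinetic Fluo4 calcium fluorescence; Test system: TRPC4beta and mu-opioid receptor HEK293 stable cells; Measure: B-scored integrated calcium fluorescence ratio; Benchmarks: low control buffer alone, high control maximal DAMGO; Schedule: 45 min room-temperature Fluo4 loading, 110 s read.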
TRPC4 sel inh 2: second check of whether TRPC6 inhibitors also affect mouse TRPC4 | shares compounds with TRPC6 inh | HEK293 TRPC4/MOR, membrane potential dye fluorescence; channel activated by saturating DAMGO dose | inhibition, % at 10 µM | hit rate 42% among 920 | AID 2776;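 active means compounds whose fluorescence signal differed from control wells by over 3 SD, either direction, in both duplicate plates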
TRPC4 spec: selectivity of TRPC6 inhibitors: effect on mouse TRPC4; hit rate 61% among 920; HEK293 TRPC4/mu-opioid, membrane potential fluorescence; activity change, negative = inhibition, % at 10 µM; shares compounds with TRPC6 inh;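 active means rise or fall in signal beyond 3 SD of buffer-only wells in both replicate plates, either sign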;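 further: integrated kinetic ratio of fluorescence range over baseline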
HEK293 MPD ctr 2-1: second counter-screen for TRPC6 inhibitors: parental HEK293 cells; shares compounds with TRPC6 inh; parental HEK293 membrane potential dye fluorescence; maximal acetylcholine challenge after compound addition; signal change vs control, % at 10 µM; hit rate 31% among 920;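 active means membrane potential signal moving either way by over 3 SD of the maximum-effect control, in both duplicate plates, meaning non-specific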
HEK293 MPD ctr-1: parental HEK293 nonspecific activity of TRPC6 inhibitors. parental HEK293 membrane potential dye fluorescence. shares compounds with TRPC6 inh. hit rate 60% among 920. membrane potential signal change, % at 10 µM. AID 2780;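 active means membrane potential signal shifting up or down by more than 3 SD of buffer-only wells, on both duplicate plates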
HEK293 MPD ctr-2: checks TRPC6 modulator effects in parental HEK293 cells | shares compounds with TRPC6 inh | membrane potential dye fluorescence | membrane potential signal change, % at 10 µM | hit rate 51% among 2,400 | AID 488924;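 active means membrane potential signal moves up or down beyond 5 SD from buffer-only wells, on both duplicate plates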
HEK293 MPD ctr 2-2: second check of TRPC6 modulator effects in parental HEK293 cells | shares compounds with TRPC6 inh | membrane potential dye fluorescence; after compound, maximal acetylcholine stimulation | inhibition, % at 10 µM | hit rate 14% among 2,400;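 active means membrane potential signal drops by more than 5 SD from the mean control signal, in both duplicate plates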;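 further: plate controls were acetylcholine ECmax control wells for no effect and buffer only wells for full effect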
TRPC4 ctr mod: tests whether TRPC6 modulators also affect mouse TRPC4 | hit rate 69% among 2,400 | AID 488927 | shares compounds with TRPC6 inh | HEK293 TRPC4/mu-opioid, membrane potential fluorescence | percent change from control (negative = decrease, positive = increase), % at 10 µM;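 active means membrane potential signal moved up or down beyond 5 SD of buffer control wells, in both duplicate plates, actives on both sides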;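 further: plate controls were assay buffer wells for no effect and DAMGO maximal-effect wells for full effect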
TRPC4 ctr inh 2: mouse TRPC4 off-target activity of TRPC6 modulators, second screen | shares compounds with TRPC6 inh | HEK293 TRPC4/mu-opioid, membrane potential dye fluorescence; stimulated with maximal-effect DAMGO | inhibition, % at 10 µM | hit rate 55% among 2,400 | AID 488928;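 active means drop in membrane potential signal beyond 5 SD of the control wells in both duplicate plates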;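 further: TRPC4 counter screen for TRPC6 hits run under conditions tuned for TRPC6 not TRPC4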
TRPC6 inh conf: mouse TRPC6 inhibitor confirmation; inhibition, % at 10 µM; HEK293-TRPC6, membrane potential dye, ACh-evoked depolarization; shares compounds with TRPC6 inh; hit rate 43% among 3,300;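 active means fluorescence ratio falls more than 5 SD below the full-stimulation control mean, in both duplicate runs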;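 further: integrated fluorescence ratio of peak minus minimum over baseline after agonist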
TRPC6 act confirm: confirmation of mouse TRPC6 activators. activation, % at 10 µM. hit rate 11% among 2,800. HEK293-TRPC6 membrane potential dye fluorescence, FDSS. shares compounds with TRPC6 inh;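 active means ratio signal rise beyond 5 SD above unstimulated control wells' mean, seen in both duplicate runs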;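 further: plate controls were buffer EC0 wells for no effect and acetylcholine ECmax response for full effect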
* hit, by the source's call; i = inactive; . = no result given; + = active, no number. Sampled rows, rich in hits. Any-hit rate of the full collection: about 2.3%.

SMILES | TRPC6 inh | TRPC4 block | TRPC4 potent | TRPC6 activator | TRPC4 act | HEK293 MPD ctr-2 | HEK293 MPD ctr 2-2 | TRPC4 ctr mod | TRPC4 ctr inh 2 | TRPC6 inh conf | TRPC6 act confirm | others
Cc1ccc(N=Nc2c(N)n[nH]c2N)cc1 | i | i | i | i | i | . | . | . | . | . | .
Cc1ccc(-c2nn(-c3ccccc3)cc2CO)cc1 | i | i | i | i | i | . | . | . | . | . | .
O=C(CCC1CCCCC1)NCCN1C2=NC[C@@H](Cc3ccccc3)N2C[C@H]1Cc1ccc(O)cc1 | -5.5* | i | i | i | i | i | i | i | i | i | i
Cc1nnc(SCCn2c(N3CCN(C)CC3)nc3c2c(=O)[nH]c(=O)n3C)s1 | -10* | i | i | i | i | . | . | . | . | 69%* | i | TRPC4 sel inh 2=74%*;TRPC4 spec=-36%*;HEK293 MPD ctr 2-1=i;HEK293 MPD ctr-1=-592%*
Cc1nn(Cc2noc(C(=O)NCc3ccccn3)n2)c(C)c1Br | i | i | i | i | i | . | . | . | . | . | .
Cc1ccc(CSCC(=O)N2CCN(c3ccc(F)cc3)CC2)cc1 | i | i | i | i | i | . | . | . | . | . | .
COc1ccccc1Cn1c(C)nc2ccccc21 | i | i | i | i | i | . | . | . | . | . | .
Cc1cc(C)c2nc(N3CCC(C(=O)NCC4CCCO4)CC3)sc2c1 (stereo unspecified) | i | i | i | i | i | . | . | . | . | . | .
CC(=O)N(CCC(Cc1ccccc1)c1ccc2c(c1)OCO2)Cc1ccccc1F (stereo unspecified) | i | i | i | i | i | . | . | . | . | . | .
CCC(=O)N/N=C/c1ccc(-c2ccc([N+](=O)[O-])cc2)o1 | i | i | i | i | i | . | . | . | . | . | .
O=C(Nc1ccc([N+](=O)[O-])cn1)C1CC1 | i | i | i | i | i | . | . | . | . | . | .
O=C(CN1C2=NCCN2c2ccccc21)c1ccc2c(c1)OCO2 | i | i | i | i | i | . | . | . | . | . | .
CS(=O)(=O)N1CCN(c2ccccc2NC(=O)c2ccc(Cl)cc2)CC1 | i | i | i | i | i | . | . | . | . | . | .
O=C(Nc1ccc(N2CCCC2)cc1)c1ccc(Cl)cc1Cl | i | i | i | i | i | . | . | . | . | . | .
O=c1[nH]c2ccc(NCc3ccc(OCc4ccccc4Cl)cc3)cc2[nH]1 | i | i | i | i | i | . | . | . | . | . | .
Nc1c2c(nc3ccn(-c4ccccc4)c(=O)c13)CCCCC2 | -5.4* | i | i | i | i | -151%* | i | -28%* | 38%* | i | i
O=C(Nc1nccs1)c1ccc(COc2ccccc2)o1 | i | i | i | i | i | . | . | . | . | . | .
CCCCn1c2ccc(F)cc2c2nnc(SCCN3CCOCC3)nc21 | i | i | i | i | i | . | . | . | . | . | .
CCCCCCOC(=O)C(C#N)c1nc2ccccc2nc1N1CCN(CC)CC1 (stereo unspecified) | -5.3* | i | i | i | i | i | i | -29%* | 70%* | i | i
CSc1nc(C(=O)N2CCCC(C(=O)c3ccc(Cl)cc3)C2)cs1 (stereo unspecified) | -5.9* | i | i | i | i | 138%* | i | 33%* | i | i | .
CCOC(=O)c1cnc2c(Cl)cccc2c1NCCN(C)C | -9.2* | i | i | i | i | . | . | . | . | 73%* | i | TRPC4 sel inh 2=68%*;TRPC4 spec=-26%*;HEK293 MPD ctr 2-1=18%*;HEK293 MPD ctr-1=-448%*
Cc1cc(C)cc(-n2c(C)cc(/C=N/NC(=O)CSc3ncccn3)c2C)c1 | -9.9* | i | i | i | i | . | . | . | . | i | i | TRPC4 sel inh 2=i;TRPC4 spec=i;HEK293 MPD ctr 2-1=i;HEK293 MPD ctr-1=i
CCCCOc1ccc(Br)cc1/C(C)=N/NC1=NCCN1 | -7.3* | i | i | i | i | . | . | . | . | i | i | TRPC4 sel inh 2=27%*;TRPC4 spec=15%*;HEK293 MPD ctr 2-1=233%*;HEK293 MPD ctr-1=8.4%*
N=C1c2ccccc2CN1c1ccc(N2CCOCC2)c(S(=O)(=O)Nc2ccc(Cl)cc2)c1 | -7.4* | i | i | i | i | . | . | . | . | i | i | TRPC4 sel inh 2=36%*;TRPC4 spec=-13%*;HEK293 MPD ctr 2-1=i;HEK293 MPD ctr-1=i
Cc1cc(C)nc(/N=C(\N)Nc2ccc(CC(=O)OC(C)C)cc2)n1 | i | i | i | i | i | . | . | . | . | . | .
SMILES | TRPC6 inh | TRPC4 block | TRPC4 potent | TRPC6 activator | TRPC4 act | HEK293 MPD ctr-2 | HEK293 MPD ctr 2-2 | TRPC4 ctr mod | TRPC4 ctr inh 2 | TRPC6 inh conf | TRPC6 act confirm | others
O=C(CN1CCN(Cc2ccccc2)CC1)Nc1ccc([N+](=O)[O-])cc1C(=O)Nc1ccccc1F | -5.1* | i | i | i | i | i | i | i | 70%* | 38%* | i
CN(C)S(=O)(=O)N1CCN(C(=O)c2ccccc2Cl)CC1 | -5* | i | i | i | i | i | i | i | i | i | i
Cc1cc2nc3s/c(=C/c4ccc(-c5ccccc5C(=O)O)o4)c(=O)n3c2cc1C | i | i | 12* | 56* | 143* | + | i | 395%* | i | i | 720%*
CCN1CCCC1CNC(=O)c1cc(N)ccc1OC (stereo unspecified) | i | i | i | i | i | . | . | . | . | . | .
O=C(NC1CCCC1)c1noc2c1CCCCC2 | -8* | i | i | i | i | . | . | . | . | i | i | TRPC4 sel inh 2=i;TRPC4 spec=i;HEK293 MPD ctr 2-1=i;HEK293 MPD ctr-1=i
Cc1cc(Nc2cccc(F)c2)nc(N2CCOCC2)n1 | i | i | i | i | i | . | . | . | . | . | .
